Counter-ions that a name gives are not always drawn. Like-named read-outs stand apart in the source and are kept apart here.
How the values were obtained:
HCV NS3h = target: T1, HCV NS3h (Hepatitis C virus genotype 1b, UniProt Q9WMX2); assay: FP-based binding assay, NS3h displacement from Cy5-dT15 DNA; set-up: species or system hepatitis C virus genotype 1b (con1); settings: for NS3h (% I): percent inhibition of NS3h binding to Cy5-dT15: 100 μM of each compound; for inhibition at 100 µM: read-out: NS3h (% I): percent inhibition of NS3h binding to Cy5-dT15, 100 μM of each compound; for ability to inhibit HCV helicase binding to DNA (in words): compared with ebselen
T1 sequence (Q9WMX2 1190-1657 limits assumed): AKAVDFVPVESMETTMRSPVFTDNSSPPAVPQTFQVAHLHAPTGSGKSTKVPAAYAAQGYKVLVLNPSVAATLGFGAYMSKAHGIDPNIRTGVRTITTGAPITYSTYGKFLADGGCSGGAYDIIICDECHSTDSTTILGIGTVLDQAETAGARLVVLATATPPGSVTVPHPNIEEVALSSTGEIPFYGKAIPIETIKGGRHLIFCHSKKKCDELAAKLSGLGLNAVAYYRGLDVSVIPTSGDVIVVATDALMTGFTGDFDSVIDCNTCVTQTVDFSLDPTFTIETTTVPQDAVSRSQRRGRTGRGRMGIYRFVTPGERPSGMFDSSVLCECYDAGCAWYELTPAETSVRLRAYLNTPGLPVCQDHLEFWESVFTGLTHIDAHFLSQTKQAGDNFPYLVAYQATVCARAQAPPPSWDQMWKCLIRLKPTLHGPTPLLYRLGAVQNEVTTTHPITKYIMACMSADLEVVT
Summary of the method: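 Fluorescence polarization with Cy5-dT15 and NS3h: excitation 635 nm; parallel and perpendicular emission read at 667 nm; G-factor taken from probe-only wells. % inhibition normalized to DMSO-only (negative) and 200 nM dT20 or 100 μM primuline (positive) controls. Single-point tests at 100 μM. IC50 is the concentration displacing 50% of NS3h from DNA. Reversibility: 10 μM NS3h preincubated 1 h with test compound, then diluted 100–100 000-fold into Cy5-dT15 and compared with untreated controls.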

E. coli SSB = E. coli SSB (Escherichia coli, UniProt P0AGE0); assay: FP-based binding assay with SSB in place of NS3h; settings: for SSB binding inhibition relative to NS3h binding inhibition: 100 μM; for SSB (% I): percent inhibition of SSB binding to Cy5-dT15: 100 μM of each compound; for inhibition at 100 µM: read-out: SSB (% I): percent inhibition of SSB binding to Cy5-dT15
Sequence of E. coli SSB (P0AGE0 2-178 limits assumed): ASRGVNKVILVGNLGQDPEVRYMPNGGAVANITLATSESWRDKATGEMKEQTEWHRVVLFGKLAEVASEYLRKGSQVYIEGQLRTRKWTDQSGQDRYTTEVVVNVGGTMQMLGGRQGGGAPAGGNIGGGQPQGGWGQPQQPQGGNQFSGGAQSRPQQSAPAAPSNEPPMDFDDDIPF
Summary of the method: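 Fluorescence polarisation assay with E. coli SSB in place of NS3h, using Cy5-dT15 (or Cy5-rU15 for titrations). Screen compounds were pin-transferred to 100 μM final, 1% DMSO. Excitation 635 nm, emission 667 nm; G-factor from probe-only wells. Percent inhibition was normalised to DMSO and to unlabeled dT20 or 100 μM primuline controls.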

[1] = tested on: HCV genotype 2a isolate (JFH1); settings: 20 μM of each compound; ref Gastaminza et al.[9]; cited from earlier work
[2] = tested on: HCV Con1/1b Rluc subgenomic replicon in Huh-7.5 cells; assay: HCV subgenomic replicon assay; format: cell-based, hepatitis C virus genotype 1b; settings: for antiviral potency relative to ebsulfur/ebselen (times more potent): replicon; for therapeutic index (CC50/EC50): replicon EC50 and Huh7.5 CC50
Summary of the method: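 Huh-7.5 cells carrying a stable genotype 1b Con1 Renilla luciferase subgenomic replicon (kept in 0.25 mg/mL Geneticin) were seeded at 10 × 10^3 per well. Two-fold compound series, 0.5% final DMSO, 3 days at 37 °C, 5% CO2. Washed cells were lysed and Renilla luminescence read. EC50 is the concentration halving Rluc; CC50 comes from a parallel CellTiter-Glo viability run; three independent titrations.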

SSB = SSB (Escherichia coli, UniProt P0AGE0 1-178); assay: fluorescence polarization
Sequence of SSB (P0AGE0 whole entry): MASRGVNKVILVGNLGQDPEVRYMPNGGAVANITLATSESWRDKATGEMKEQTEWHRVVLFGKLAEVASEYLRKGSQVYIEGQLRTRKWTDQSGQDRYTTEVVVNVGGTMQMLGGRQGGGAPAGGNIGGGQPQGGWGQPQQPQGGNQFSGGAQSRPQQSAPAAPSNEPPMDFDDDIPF

NS3h_1b(con1) [3] = target: T2, NS3h_1b(con1) (Hepatitis C virus genotype 1b, con1 …, UniProt Q9WMX2 1190-1657); assay: fluorescence polarization
NS3h_2a(JFH1) = NS3h_2a(JFH1) (Hepatitis C virus genotype 2a, JFH1, UniProt Q99IB8 1194-1661); assay: fluorescence polarization
Sequence of NS3h_2a(JFH1) (Q99IB8 1194-1661): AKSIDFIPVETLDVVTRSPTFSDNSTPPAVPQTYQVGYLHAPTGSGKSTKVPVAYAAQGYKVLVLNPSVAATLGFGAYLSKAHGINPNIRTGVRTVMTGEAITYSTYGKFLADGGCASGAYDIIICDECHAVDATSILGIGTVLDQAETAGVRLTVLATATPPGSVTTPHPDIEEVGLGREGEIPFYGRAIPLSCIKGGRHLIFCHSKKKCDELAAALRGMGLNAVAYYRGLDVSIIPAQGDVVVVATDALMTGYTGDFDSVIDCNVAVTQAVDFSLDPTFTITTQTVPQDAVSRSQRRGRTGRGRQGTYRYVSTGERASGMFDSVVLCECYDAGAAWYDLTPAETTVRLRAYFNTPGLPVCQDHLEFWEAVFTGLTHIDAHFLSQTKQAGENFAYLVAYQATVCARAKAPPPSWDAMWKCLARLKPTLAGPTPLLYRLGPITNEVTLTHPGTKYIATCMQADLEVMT

NS3h_1b(con1) [4] = target: T2, NS3h_1b(con1); assay: fluorescence polarization; remark: listed apart in the source
NS3h_1b(con1) [5] = target: T2, NS3h_1b(con1); assay: fluorescence polarization; remark: listed apart in the source

Molecule: O=C(CCn1sc2ccccc2c1=O)Nc1ccccc1 [compound 13, 3-(3-Oxobenzo[d]isothiazol-2(3H)-yl)-N-phenylpropanamide]
- decrease in the ability to inhibit HCV helicase (longer linker) (HCV NS3h; relative to peptide-linker analogues): 10 fold

Molecule: C=CC1=C(C(=O)O)N2C(=O)[C@@H](NC(=O)C(=NOCC(=O)O)c3csc(N)n3)[C@H]2SC1.O [HMS2052E19]
- NS3h (% I): percent inhibition of NS3h binding to Cy5-dT15 (HCV NS3h): 28%
- SSB binding inhibition relative to NS3h binding inhibition (E. coli SSB): 3–4 times
- SSB (% I): percent inhibition of SSB binding to Cy5-dT15 (E. coli SSB): 95%
- HCV (% I): percent inhibition of HCV replication in cells [1]: <0%

Molecule: O=c1c2cc(F)c(F)cc2sn1-c1ccccc1 [compound 2, 5,6-Difluoro-2-phenylbenzo[d]isothiazol-3(2H)-one]
- antiviral potency relative to ebsulfur/ebselen (times more potent) [2]: ~10 times
- therapeutic index (CC50/EC50) [2]: ~1

Molecule: COc1cccc2c1C(=O)c1c(O)c3c(c(O)c1C2=O)C[C@@](O)(C(=O)CO)C[C@@H]3O[C@H]1C[C@H](N)[C@H](O)[C@H](C)O1 [Doxorubicin Hydrochloride]
- inhibition at 100 µM (HCV NS3h): 8%
- inhibition at 100 µM (E. coli SSB): 90%
- HCV (% I): percent inhibition of HCV replication in cells [1]: 100%

Molecule: O=c1cc(-c2ccccc2)sn1-c1ccccc1 [compound 14, 2,5-Diphenylisothiazol-3(2H)-one]
- ability to inhibit HCV helicase binding to DNA (in words) (HCV NS3h): complete loss of activity

Molecule: CCCCCCCCCOc1ccc2[nH]cc(CCN)c2c1 [5-Nonyloxy-tryptamine]
- inhibition at 100 µM (HCV NS3h): -8%
- inhibition at 100 µM (E. coli SSB): 67%
- HCV (% I): percent inhibition of HCV replication in cells [1]: 100%

Molecule: O=C1c2c(O)ccc(O)c2C(=O)c2c(NCCNCCO)ccc(NCCNCCO)c21 [Mitoxantrone]
- NS3h (% I): percent inhibition of NS3h binding to Cy5-dT15 (HCV NS3h; 100 µM): 125%
- NS3h (% I): percent inhibition of NS3h binding to Cy5-dT15 (HCV NS3h; listed as mitoxantrone, 100 µM): more than 50%
- inhibition at 100 µM (E. coli SSB): 121%

Molecule: CS(=O)(=O)Nc1ccc(Cc2noc(-c3ccc4[nH]cc(CCN)c4c3)n2)cc1.O [L 694247]
- NS3h (% I): percent inhibition of NS3h binding to Cy5-dT15 (HCV NS3h): 3%
- SSB (% I): percent inhibition of SSB binding to Cy5-dT15 (E. coli SSB): 37%
- HCV (% I): percent inhibition of HCV replication in cells [1]: <0%

Molecule: Cn1c2ccccc2c(=O)n1-c1ccccc1 [compound 15, 1-Methyl-2-phenyl-1H-indazol-3(2H)-one]
- ability to inhibit HCV helicase binding to DNA (in words) (HCV NS3h): complete loss of activity

Molecule: O=c1c2ccc(Br)cc2sn1-c1ccccc1 [compound 3, 6-Bromo-2-phenylbenzo[d]isothiazol-3(2H)-one]
- antiviral potency relative to ebsulfur/ebselen (times more potent) [2]: ~10 times
- therapeutic index (CC50/EC50) [2]: ~1

Molecule: CN(C)[C@@H]1C(O)=C(C(=O)NCN2CCCC2)C(=O)[C@@]2(O)C(O)=C3C(=O)c4c(O)cccc4[C@@](C)(O)[C@H]3C[C@@H]12 [Rolitetracycline]
- inhibition at 100 µM (HCV NS3h): -4%
- inhibition at 100 µM (E. coli SSB): 45%
- HCV (% I): percent inhibition of HCV replication in cells [1]: <0%

Molecule: Cl.NC1CCN(c2cccc(Cl)n2)CC1 [SR 57227A]
- NS3h (% I): percent inhibition of NS3h binding to Cy5-dT15 (HCV NS3h): –1%
- SSB (% I): percent inhibition of SSB binding to Cy5-dT15 (E. coli SSB): 133%
- HCV (% I): percent inhibition of HCV replication in cells [1]: 12%

Molecule: CC(O)CO.N[C@@H](C(=O)N[C@@H]1C(=O)N2C(C(=O)O)=C(CSc3cn[nH]n3)CS[C@H]12)c1ccc(O)cc1 [Seapuron]
- NS3h (% I): percent inhibition of NS3h binding to Cy5-dT15 (HCV NS3h): 22%
- SSB binding inhibition relative to NS3h binding inhibition (E. coli SSB): 3–4 times
- SSB (% I): percent inhibition of SSB binding to Cy5-dT15 (E. coli SSB): 56%
- HCV (% I): percent inhibition of HCV replication in cells [1]: <0%

Molecule: C=CC1=C(C(=O)O)N2C(=O)[C@@H](NC(=O)C(=NO)c3csc(N)n3)[C@H]2SC1 [Spectrum 001824]
- NS3h (% I): percent inhibition of NS3h binding to Cy5-dT15 (HCV NS3h): 11%
- SSB (% I): percent inhibition of SSB binding to Cy5-dT15 (E. coli SSB): 96%
- HCV (% I): percent inhibition of HCV replication in cells [1]: 5.8%

B1: Cy5-dT15 (ssDNA)
DNA: TTTTTTTTTTTTTTT
- binding result (SSB): binds
- binding result (NS3h_1b(con1) [3]): binds

B2: Cy5-dT20 (ssDNA)
DNA: TTTTTTTTTTTTTTTTTTTT
- binding signal (NS3h_2a(JFH1)): ~2 Ka relative to NS3h_1b(con1)
- binding signal (NS3h_1b(con1) [4]): 1 Ka relative to NS3h_1b(con1)

B3: Cy5-rU15 (ssRNA)
RNA: UUUUUUUUUUUUUUU
- binding result (SSB): binds
- binding result (NS3h_1b(con1) [5]): binds

Source: paper PMC4201343 (ACS Chemical Biology, 2014)
